Active and inactive are the calls of the source. No cut-off for these calls is given here.
Experiments:
[1] = biological target: T1, Gonadotropin-releasing hormone receptor (Homo sapiens, UniProt P30968); test: (§1) Displacement of [125I]His5,D-Tyr6]GnRH from human cloned GnRH receptor transfected in COS7 cells; assay type: cell-based, COS-7
T1 sequence (P30968 whole entry): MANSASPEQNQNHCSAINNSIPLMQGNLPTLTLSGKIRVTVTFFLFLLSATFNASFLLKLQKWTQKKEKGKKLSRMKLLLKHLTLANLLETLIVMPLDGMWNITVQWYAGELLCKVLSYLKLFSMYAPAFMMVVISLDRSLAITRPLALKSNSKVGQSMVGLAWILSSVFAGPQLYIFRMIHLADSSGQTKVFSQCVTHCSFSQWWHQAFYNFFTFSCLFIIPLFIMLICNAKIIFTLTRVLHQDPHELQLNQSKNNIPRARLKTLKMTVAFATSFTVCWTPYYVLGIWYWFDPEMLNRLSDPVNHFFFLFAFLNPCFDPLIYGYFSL
Outline: (§2)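 Competition binding against the radiolabelled GnRH agonist at the cloned human GnRH receptor, following a previously published method. Only compounds above 85% UV purity at 220 and 254 nm by LC–MS were assayed. Each compound was tested at least twice.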

[2] = biological target: T2, Gonadotropin-releasing hormone receptor (Homo sapiens) (UniProt P30968); test: as §1; assay type: cell-based; conditions: COS-7; outline: as §2
T2 sequence (whole entry): T1 sequence (P30968 whole entry)

SMILES	Ki [1] [nM]	Activity [2]
Cc1ccc(CN2CCc3c(c(=O)n(CCN(C)CCc4ccccn4)c(=O)n3Cc3c(F)cccc3F)C2)cc1	35	–
O=c1c2c(n(Cc3c(F)cccc3F)c(=O)n1C[C@H]1CCCN1Cc1ccccn1)CCN(Cc1ccc(Cl)cc1)C2	20	–
CN(CCc1ccccn1)CCn1c(=O)c2c(n(Cc3c(F)cccc3F)c1=O)CCN(Cc1ccc(S(C)(=O)=O)cc1)C2	805	–
CN(CCc1ccccn1)CCn1c(=O)c2c(n(Cc3c(F)cccc3F)c1=O)CCN(CCc1c[nH]c3ccccc13)C2	515	–
COc1cccc(-n2c(=O)c3c(n(Cc4c(F)cccc4F)c2=O)CN(Cc2ccc(-n4ccnc4)cc2)CC3)c1	540	–
CN(CCc1ccccn1)CCn1c(=O)c2c(n(Cc3c(F)cccc3F)c1=O)CCN(Cc1ccc(C(F)(F)F)cc1)C2	30	–
Cc1c(CN2CCc3c(c(=O)n(CCN(C)CCc4ccccn4)c(=O)n3Cc3c(F)cccc3C(F)(F)F)C2)sc2ccccc12	10	–
Cc1c(CN2CCc3c(c(=O)n(CCN(C)CCc4ccccn4)c(=O)n3C)C2)sc2ccccc12	> 10000	–
Cc1cc(Cl)ccc1CN1CCc2c(c(=O)n(CCN(C)CCc3ccccn3)c(=O)n2Cc2c(F)cccc2F)C1	5	–
CN(CCc1ccccn1)CCn1c(=O)c2c(n(Cc3c(F)cccc3F)c1=O)CCNC2	> 10000	–
COc1cccc(-n2c(=O)c3c(n(Cc4c(F)cccc4F)c2=O)CN(Cc2ccccc2)CC3)c1	1290	–
CN(C)[C@@H](Cn1c(=O)c2c(n(Cc3c(F)cccc3F)c1=O)CCN(Cc1ccc(Cl)cc1)C2)c1ccccc1	70	–
Cc1c(CN2CCc3c(c(=O)n(CCN(C)CCc4ccccn4)c(=O)n3Cc3ccccc3)C2)sc2ccccc12	305	–
Cc1ccc(CN2CCc3c(c(=O)n(CC4CCCCN4CC(C)C)c(=O)n3Cc3c(F)cccc3F)C2)c(C)c1 (centres undefined)	2590	–
Cc1ccc(CN2CCc3c(c(=O)n(CC4CCCN(C)C4)c(=O)n3Cc3c(F)cccc3F)C2)c(C)c1 (centres undefined)	> 10000	–
Cc1ccc(CN2CCc3c(c(=O)n(CC4CCCN(C5CCCC5)C4)c(=O)n3Cc3c(F)cccc3F)C2)c(C)c1 (centres undefined)	2580	–
CN(CCc1ccccn1)CCn1c(=O)c2c(n(Cc3c(F)cccc3F)c1=O)CCN(Cc1ccc(Cl)cc1)C2	17	–
CN[C@@H](Cn1c(=O)c2c(n(Cc3c(F)cccc3F)c1=O)CCN(Cc1ccc(Cl)cc1)C2)c1ccccc1	45	–
COc1cccc(-n2c(=O)c3c(n(Cc4c(F)cccc4F)c2=O)CNCC3)c1	970	–
CSc1ccc(CN2CCc3c(c(=O)n(CCN(C)CCc4ccccn4)c(=O)n3Cc3c(F)cccc3F)C2)cc1	10	–

SMILES	Ki [1] [nM]	Activity [2]
Cc1ccc(CN2CCc3c(c(=O)n(CC4CCCN(CCc5ccccn5)C4)c(=O)n3Cc3c(F)cccc3F)C2)c(C)c1 (centres undefined)	600	–
CN(CCc1ccccn1)CCn1c(=O)c2c(n(Cc3c(F)cccc3F)c1=O)CCN(Cc1ccc(C(C)(C)C)cc1)C2	300	–
Cc1ccccc1CN1CCc2c(c(=O)n(CCN(C)CCc3ccccn3)c(=O)n2Cc2c(F)cccc2F)C1	85	–
Cc1ccc(CN2CCc3c(c(=O)n(CC4CCCCN4)c(=O)n3Cc3c(F)cccc3F)C2)c(C)c1 (centres undefined)	> 10000	–
CN(CCc1ccccn1)CCn1c(=O)c2c(n(Cc3c(F)cccc3F)c1=O)CCN(Cc1nc3ccccc3n1C)C2	> 10000	–
Cc1ccc(CN2CCc3c(c(=O)n(CC4CCCN(CC(C)C)C4)c(=O)n3Cc3c(F)cccc3F)C2)c(C)c1 (centres undefined)	> 10000	–
O=c1c2c(n(Cc3c(F)cccc3F)c(=O)n1C[C@@H]1CCCCN1CCc1ccccn1)CCN(Cc1ccc(Cl)cc1)C2	2410	–
CCc1ccc(CN2CCc3c(c(=O)n(CCN(C)C)c(=O)n3Cc3c(F)cccc3F)C2)cc1	1400	–
O=c1c2c(n(Cc3c(F)cccc3F)c(=O)n1C[C@H]1CCCCN1CCc1ccccn1)CCN(Cc1ccc(Cl)cc1)C2	30	–
CN(CCc1ccccn1)CCn1c(=O)c2c(n(Cc3c(F)cccc3F)c1=O)CCN(Cc1cccc(Cl)c1)C2	850	–
Cc1c(CN2CCc3c(c(=O)n(CCN(C)CCc4ccccn4)c(=O)n3Cc3ccccc3F)C2)sc2ccccc12	80	–
Cc1ccc(CN2CCc3c(c(=O)n(CC4CCCCN4C4CCCC4)c(=O)n3Cc3c(F)cccc3F)C2)c(C)c1 (centres undefined)	520	–
Cc1ccc(CN2CCc3c(c(=O)n(CCN(C)Cc4ccccn4)c(=O)n3Cc3c(F)cccc3F)C2)c(C)c1	180	–
Cc1ccc(CN2CCc3c(c(=O)n(CC4CCCN(Cc5ccccn5)C4)c(=O)n3Cc3c(F)cccc3F)C2)c(C)c1 (centres undefined)	490	–
COc1cccc(-n2c(=O)c3c(n(Cc4c(F)cccc4F)c2=O)CN(CCc2c[nH]c4ccccc24)CC3)c1	2200	–
Cc1ccc(CN2CCc3c(c(=O)n(CC4CCCCN4Cc4ccccn4)c(=O)n3Cc3c(F)cccc3F)C2)c(C)c1 (centres undefined)	25	–
Cc1ccc(CN2CCc3c(c(=O)n(CC4CCCCN4C)c(=O)n3Cc3c(F)cccc3F)C2)c(C)c1 (centres undefined)	1710	–
Cc1ccc(CN2CCc3c(c(=O)n(CCN(C)CCc4ccccn4)c(=O)n3Cc3c(F)cccc3F)C2)c(C)c1	5	–
Cc1c(CN2CCc3c(c(=O)n(CCN(C)CCc4ccccn4)c(=O)n3Cc3c(F)cccc3F)C2)sc2ccccc12	15	–
O=c1c2c(n(Cc3c(F)cccc3F)c(=O)n1C[C@H]1CCCN1C1CCCC1)CCN(Cc1ccc(Cl)cc1)C2	1370	–

SMILES	Ki [1] [nM]	Activity [2]
COc1cccc(-n2c(=O)c3c(n(Cc4c(F)cccc4F)c2=O)CN(Cc2ccncc2)CC3)c1	1580	–
Cc1c(CN2CCc3c(c(=O)n(CCN(C)CCc4ccccn4)c(=O)n3CC3CCCCC3)C2)sc2ccccc12	380	–
CN(CCc1ccccn1)CCn1c(=O)c2c(n(Cc3c(F)cccc3F)c1=O)CCN(Cc1ccccc1)C2	990	–
COc1ccc(CN2CCc3c(c(=O)n(CCN(C)CCc4ccccn4)c(=O)n3Cc3c(F)cccc3F)C2)cc1	100	–
Cc1ccc(CN2CCc3c(c(=O)n(CC4CCCN(Cc5ccccc5)C4)c(=O)n3Cc3c(F)cccc3F)C2)c(C)c1 (centres undefined)	160	–
CN(CCc1ccccn1)CCn1c(=O)c2c(n(Cc3c(F)cccc3F)c1=O)CCN(Cc1ccncc1)C2	> 10000	–
CCSc1ccc(CN2CCc3c(c(=O)n(CCN(C)CCc4ccccn4)c(=O)n3Cc3c(F)cccc3F)C2)cc1	15	–
COc1ccccc1CN1CCc2c(c(=O)n(CCN(C)CCc3ccccn3)c(=O)n2Cc2c(F)cccc2F)C1	–	inactive
Cc1ccc(CN2CCc3c(c(=O)n(CCN(C)CC(C)C)c(=O)n3Cc3c(F)cccc3F)C2)c(C)c1	1800	–
COc1cccc(-n2c(=O)c3c(n(Cc4c(F)cccc4F)c2=O)CN(Cc2ccccc2OC)CC3)c1	980	–
Cc1ccc(CN2CCc3c(c(=O)n(CC4CCCCN4Cc4ccccc4)c(=O)n3Cc3c(F)cccc3F)C2)c(C)c1 (centres undefined)	945	–
COc1cccc(-n2c(=O)c3c(n(Cc4c(F)cccc4F)c2=O)CN(Cc2ccc(C)cc2)CC3)c1	> 10000	–
CCc1ccc(CN2CCc3c(c(=O)n(CCN(C)CCc4ccccn4)c(=O)n3Cc3c(F)cccc3F)C2)cc1	20	–
Cc1ccc(CN2CCc3c(c(=O)n(CC4CCCNC4)c(=O)n3Cc3c(F)cccc3F)C2)c(C)c1 (centres undefined)	2450	–
CN(CCc1ccccn1)CCn1c(=O)c2c(n(Cc3c(F)cccc3F)c1=O)CCN(Cc1ccc(Cl)c(Cl)c1)C2	255	–
O=c1c2c(n(Cc3c(F)cccc3F)c(=O)n1C[C@H]1CCCN1CCc1ccccn1)CCN(Cc1ccc(Cl)cc1)C2	10	–
Cc1c(CN2CCc3[nH]c(=O)n(CCN(C)CCc4ccccn4)c(=O)c3C2)sc2ccccc12	> 10000	–
CN(CCc1ccccn1)CCn1c(=O)c2c(n(Cc3c(F)cccc3F)c1=O)CCN(Cc1ccc(-n3ccnc3)cc1)C2	> 10000	–
O=c1c2c(n(Cc3c(F)cccc3F)c(=O)n1C[C@H]1CCCN1)CCN(Cc1ccc(Cl)cc1)C2	> 10000	–

Source: ChEMBL document CHEMBL1149618, “Selection, synthesis, and structure-activity relationship of tetrahydropyrido[4,3-d]pyrimidine-2,4-diones as human GnRH receptor antagonists” (Bioorg Med Chem, 2007)
